Assay results from ChEMBL document CHEMBL5113397, “Identification, optimization, and biological evaluation of 3-O-β-chacotriosyl ursolic acid derivatives as novel SARS-CoV-2 entry inhibitors by targeting the prefusion state of spike protein” (Eur J Med Chem, 2022).
The source made the active and inactive calls. No cut-off for these calls is given here.

Key:
SARS-CoV-2 [1] = assay: Antiviral activity against pseudovirus SARS-CoV-2 spike protein infected human HEK293T cells overexpressing ACE2 assessed as inhibition on pseudovirus infection at 40 uM incubated for 48 hrs by luciferase assay; format: functional; conditions: Severe acute respiratory syndrome coronavirus 2, HEK-293T
How it was run: (§1)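 S plasmid (wild type, or E484K, D614G or N501Y mutant) transfected into 293T cells; PsV-containing supernatant harvested at 48 h. 293T-ACE2 cells seeded 24 h ahead, then given an equal-volume mix of compound dilutions and PsV supernatant for 48 h. Cells lysed and luciferase activity quantified. Mean ± SD of three experiments.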

SARS-CoV-2 [2] = assay: Antiviral activity against SARS-CoV-2 VSV-G pseudotyped virus infected human HEK293T cells overexpressing ACE2 incubated for 48 hrs by luciferase assay; format: functional, organism-based; conditions: Severe acute respiratory syndrome coronavirus 2, HEK-293T
SARS-CoV-2 [3] = assay: Antiviral activity against pseudovirus SARS-CoV-2 spike protein infected human HEK293T cells overexpressing ACE2 assessed as inhibition on pseudovirus infection incubated for 48 hrs by luciferase assay; format: functional, organism-based; conditions: Severe acute respiratory syndrome coronavirus 2, HEK-293T; how it was run: as §1
SARS-CoV-2 [4] = assay: Antiviral activity against pseudovirus SARS-CoV-2 spike protein infected human HEK293T cells overexpressing ACE2 assessed as inhibition on pseudovirus infection at 10 uM incubated for 48 hrs by luciferase assay; format: functional; conditions: Severe acute respiratory syndrome coronavirus 2, HEK-293T; how it was run: as §1
[5] = Selectivity index, ratio of CC50 for cytotoxicity against human HEK293T cells overexpressing human ACE2 to EC50 for antiviral activity against SARS-CoV-2 VSV-G pseudotyped virus infected human HEK293T cells overexpressing ACE2; format: toxicity, cell-based; conditions: read-out: Ratio CC50/EC50
SARS-CoV-2 [6] = assay: Antiviral activity against pseudotyped spike protein mutant P.10 SARS-CoV-2 Gamma variant infected human HEK293T cells overexpressing ACE2 assessed as inhibition on viral entry incubated for 48 hrs by luciferase assay; format: functional, organism-based, Severe acute respiratory syndrome coronavirus 2
SARS-CoV-2 [7] = assay: Antiviral activity against pseudotyped spike protein mutant B.1.351 SARS-CoV-2 Beta variant infected human HEK293T cells overexpressing ACE2 assessed as inhibition on viral entry incubated for 48 hrs by luciferase assay; format: functional, organism-based, Severe acute respiratory syndrome coronavirus 2
SARS-CoV-2 [8] = assay: Antiviral activity against pseudovirus SARS-CoV-2 spike protein with E484K mutant infected human HEK293T cells overexpressing ACE2 assessed as inhibition on pseudovirus infection at 5 to 40 uM incubated for 48 hrs by luciferase assay; format: functional, organism-based; conditions: Severe acute respiratory syndrome coronavirus 2, dose 5-40 µM; how it was run: as §1
SARS-CoV-2 [9] = assay: Antiviral activity against pseudovirus SARS-CoV-2 spike protein with N501Y mutant infected human HEK293T cells overexpressing ACE2 assessed as inhibition on pseudovirus infection at 5 to 40 uM incubated for 48 hrs by luciferase assay; format: functional, organism-based; conditions: Severe acute respiratory syndrome coronavirus 2, dose 5-40 µM; how it was run: as §1
SARS-CoV-2 [10] = assay: Antiviral activity against pseudovirus SARS-CoV-2 spike protein mutant Omicron variant infected human HEK293T cells overexpressing ACE2 assessed as inhibition on viral entry incubated for 48 hrs by luciferase assay; format: functional, organism-based, Severe acute respiratory syndrome coronavirus 2
SARS-CoV-2 [11] = assay: Antiviral activity against pseudovirus SARS-CoV-2 spike protein with D614G mutant infected human HEK293T cells overexpressing ACE2 assessed as inhibition on pseudovirus infection at 5 to 40 uM incubated for 48 hrs by luciferase assay; format: functional, organism-based; conditions: Severe acute respiratory syndrome coronavirus 2, dose 5-40 µM; how it was run: as §1
SARS-CoV-2 [12] = assay: Antiviral activity against pseudovirus spike protein mutant B.1.617.2 SARS-CoV-2 Delta variant infected human HEK293T cells overexpressing ACE2 assessed as inhibition on viral entry incubated for 48 hrs by luciferase assay; format: functional, organism-based, Severe acute respiratory syndrome coronavirus 2
SARS-CoV-2 [13] = assay: Antiviral activity against pseudotyped spike protein mutant B.1.1.7 SARS-CoV-2 Alpha variant infected human HEK293T cells overexpressing ACE2 assessed as inhibition on viral entry incubated for 48 hrs by luciferase assay; format: functional, organism-based, Severe acute respiratory syndrome coronavirus 2

| Structure (SMILES) | inhibition at 40 µM (SARS-CoV-2 [1]) [%] | EC50 (SARS-CoV-2 [3]) [µM] | inhibition at 10 µM (SARS-CoV-2 [4]) [%] | also measured |
| --- | --- | --- | --- | --- |
| C[C@H]1[C@H](C)CC[C@]2(C(=O)NCc3ccccc3)CC[C@]3(C)C(=CC[C@@H]4[C@@]5(C)CC[C@H](O[C@@H]6O[C@H](CO)[C@@H](O[C@@H]7O[C@@H](C)[C@H](O)[C@@H](O)[C@H]7O)[C@H](O)[C@H]6O[C@@H]6O[C@@H](C)[C@H](O)[C@@H](O)[C@H]6O)C(C)(C)[C@@H]5CC[C@]43C)[C@H]12 | 59.2 | 12 | 92.5 | EC50 (SARS-CoV-2 [2]): > 100 µM; selectivity ratio [5]: > 10 |
| COc1ccccc1NC(=O)[C@]12CC[C@@H](C)[C@H](C)[C@H]1C1=CC[C@@H]3[C@@]4(C)CC[C@H](O[C@@H]5O[C@H](CO)[C@@H](O[C@@H]6O[C@@H](C)[C@H](O)[C@@H](O)[C@H]6O)[C@H](O)[C@H]5O[C@@H]5O[C@@H](C)[C@H](O)[C@@H](O)[C@H]5O)C(C)(C)[C@@H]4CC[C@@]3(C)[C@]1(C)CC2 | – | 10.7 | – | selectivity ratio [5]: 4.05 |
| C[C@H]1[C@H](C)CC[C@]2(C(=O)Nc3ccc4sccc4c3)CC[C@]3(C)C(=CC[C@@H]4[C@@]5(C)CC[C@H](O[C@@H]6O[C@H](CO)[C@@H](O[C@@H]7O[C@@H](C)[C@H](O)[C@@H](O)[C@H]7O)[C@H](O)[C@H]6O[C@@H]6O[C@@H](C)[C@H](O)[C@@H](O)[C@H]6O)C(C)(C)[C@@H]5CC[C@]43C)[C@H]12 | -31.8 | – | -21.7 | – |
| C[C@H]1[C@H](C)CC[C@]2(C(=O)Nc3ccccc3Cl)CC[C@]3(C)C(=CC[C@@H]4[C@@]5(C)CC[C@H](O[C@@H]6O[C@H](CO)[C@@H](O[C@@H]7O[C@@H](C)[C@H](O)[C@@H](O)[C@H]7O)[C@H](O)[C@H]6O[C@@H]6O[C@@H](C)[C@H](O)[C@@H](O)[C@H]6O)C(C)(C)[C@@H]5CC[C@]43C)[C@H]12 | – | 12.7 | – | – |
| COc1ccc(CNC(=O)[C@]23CC[C@@H](C)[C@H](C)[C@H]2C2=CC[C@@H]4[C@@]5(C)CC[C@H](O[C@@H]6O[C@H](CO)[C@@H](O[C@@H]7O[C@@H](C)[C@H](O)[C@@H](O)[C@H]7O)[C@H](O)[C@H]6O[C@@H]6O[C@@H](C)[C@H](O)[C@@H](O)[C@H]6O)C(C)(C)[C@@H]5CC[C@@]4(C)[C@]2(C)CC3)cc1 | 36.3 | 11.8 | 85.7 | EC50 (SARS-CoV-2 [2]): > 100 µM; selectivity ratio [5]: > 10 |
| C[C@H]1[C@H](C)CC[C@]2(C(=O)Nc3ccc4c(cnn4C)c3)CC[C@]3(C)C(=CC[C@@H]4[C@@]5(C)CC[C@H](O[C@@H]6O[C@H](CO)[C@@H](O[C@@H]7O[C@@H](C)[C@H](O)[C@@H](O)[C@H]7O)[C@H](O)[C@H]6O[C@@H]6O[C@@H](C)[C@H](O)[C@@H](O)[C@H]6O)C(C)(C)[C@@H]5CC[C@]43C)[C@H]12 | 41.1 | – | 51.9 | – |
| C[C@H]1[C@H](C)CC[C@]2(C(=O)NCCc3ccccc3)CC[C@]3(C)C(=CC[C@@H]4[C@@]5(C)CC[C@H](O[C@@H]6O[C@H](CO)[C@@H](O[C@@H]7O[C@@H](C)[C@H](O)[C@@H](O)[C@H]7O)[C@H](O)[C@H]6O[C@@H]6O[C@@H](C)[C@H](O)[C@@H](O)[C@H]6O)C(C)(C)[C@@H]5CC[C@]43C)[C@H]12 | 28.2 | – | 49.5 | – |
| C[C@H]1[C@H](C)CC[C@]2(C(=O)Nc3ccc4ccccc4c3)CC[C@]3(C)C(=CC[C@@H]4[C@@]5(C)CC[C@H](O[C@@H]6O[C@H](CO)[C@@H](O[C@@H]7O[C@@H](C)[C@H](O)[C@@H](O)[C@H]7O)[C@H](O)[C@H]6O[C@@H]6O[C@@H](C)[C@H](O)[C@@H](O)[C@H]6O)C(C)(C)[C@@H]5CC[C@]43C)[C@H]12 | -7.27 | – | 14.5 | – |
| C[C@H]1[C@H](C)CC[C@]2(C(=O)Nc3ccc4c(c3)OCCO4)CC[C@]3(C)C(=CC[C@@H]4[C@@]5(C)CC[C@H](O[C@@H]6O[C@H](CO)[C@@H](O[C@@H]7O[C@@H](C)[C@H](O)[C@@H](O)[C@H]7O)[C@H](O)[C@H]6O[C@@H]6O[C@@H](C)[C@H](O)[C@@H](O)[C@H]6O)C(C)(C)[C@@H]5CC[C@]43C)[C@H]12 | -2.49 | – | 30.4 | – |
| C[C@H]1[C@H](C)CC[C@]2(C(=O)Nc3ccc(Cc4ccccc4)cc3)CC[C@]3(C)C(=CC[C@@H]4[C@@]5(C)CC[C@H](O[C@@H]6O[C@H](CO)[C@@H](O[C@@H]7O[C@@H](C)[C@H](O)[C@@H](O)[C@H]7O)[C@H](O)[C@H]6O[C@@H]6O[C@@H](C)[C@H](O)[C@@H](O)[C@H]6O)C(C)(C)[C@@H]5CC[C@]43C)[C@H]12 | 10.3 | – | 19.2 | – |
| COc1cccc(OC)c1NC(=O)[C@]12CC[C@@H](C)[C@H](C)[C@H]1C1=CC[C@@H]3[C@@]4(C)CC[C@H](O[C@@H]5O[C@H](CO)[C@@H](O[C@@H]6O[C@@H](C)[C@H](O)[C@@H](O)[C@H]6O)[C@H](O)[C@H]5O[C@@H]5O[C@@H](C)[C@H](O)[C@@H](O)[C@H]5O)C(C)(C)[C@@H]4CC[C@@]3(C)[C@]1(C)CC2 | 46.8 | 9.84 | 96.8 | EC50 (SARS-CoV-2 [6]): 2.66 µM; EC50 (SARS-CoV-2 [7]): 11.6 µM; inhibition (SARS-CoV-2 [8]): Active; EC50 (SARS-CoV-2 [2]): > 100 µM; inhibition (SARS-CoV-2 [9]): Active; EC50 (SARS-CoV-2 [10]): 7.23 µM; inhibition (SARS-CoV-2 [11]): Active; EC50 (SARS-CoV-2 [12]): 1.78 µM; EC50 (SARS-CoV-2 [13]): 7.68 µM; selectivity ratio [5]: > 10.2 |
| C[C@H]1[C@H](C)CC[C@]2(C(=O)N3CCc4ccccc4C3)CC[C@]3(C)C(=CC[C@@H]4[C@@]5(C)CC[C@H](O[C@@H]6O[C@H](CO)[C@@H](O[C@@H]7O[C@@H](C)[C@H](O)[C@@H](O)[C@H]7O)[C@H](O)[C@H]6O[C@@H]6O[C@@H](C)[C@H](O)[C@@H](O)[C@H]6O)C(C)(C)[C@@H]5CC[C@]43C)[C@H]12 | 32.5 | – | 58.7 | – |
| C[C@H]1[C@H](C)CC[C@]2(C(=O)Nc3ccc4ncccc4c3)CC[C@]3(C)C(=CC[C@@H]4[C@@]5(C)CC[C@H](O[C@@H]6O[C@H](CO)[C@@H](O[C@@H]7O[C@@H](C)[C@H](O)[C@@H](O)[C@H]7O)[C@H](O)[C@H]6O[C@@H]6O[C@@H](C)[C@H](O)[C@@H](O)[C@H]6O)C(C)(C)[C@@H]5CC[C@]43C)[C@H]12 | 27.4 | – | 33.1 | – |
| O=C(/C=C/c1ccc(O)c2oc(-c3ccc(O)c(O)c3)cc12)O[C@H](Cc1ccc(O)c(O)c1)C(=O)O | 80.2 | – | 98.3 | – |
| C[C@H]1[C@H](C)CC[C@]2(C(=O)NC(c3ccccc3)c3ccccc3)CC[C@]3(C)C(=CC[C@@H]4[C@@]5(C)CC[C@H](O[C@@H]6O[C@H](CO)[C@@H](O[C@@H]7O[C@@H](C)[C@H](O)[C@@H](O)[C@H]7O)[C@H](O)[C@H]6O[C@@H]6O[C@@H](C)[C@H](O)[C@@H](O)[C@H]6O)C(C)(C)[C@@H]5CC[C@]43C)[C@H]12 | 0.47 | – | 1.58 | – |
| C[C@H]1[C@H](C)CC[C@]2(C(=O)Nc3ccc(-c4ccccc4)cc3)CC[C@]3(C)C(=CC[C@@H]4[C@@]5(C)CC[C@H](O[C@@H]6O[C@H](CO)[C@@H](O[C@@H]7O[C@@H](C)[C@H](O)[C@@H](O)[C@H]7O)[C@H](O)[C@H]6O[C@@H]6O[C@@H](C)[C@H](O)[C@@H](O)[C@H]6O)C(C)(C)[C@@H]5CC[C@]43C)[C@H]12 | 16.9 | – | 27.4 | – |
